The values that follow come from ChEMBL document CHEMBL5329211, “Selective isoxazolopyrimidine PAT1 (SLC26A6) inhibitors for therapy of intestinal disorders” (RSC Med Chem, 2023).

Structures are written as SMILES. Active and inactive are the calls of the source. The rule behind the calls is not given here.

Series [1] addresses Solute carrier family 26 member 6 (Mus musculus) (UniProt Q8CIW6). The series can be described thus: Inhibition of SLC26A6 (unknown origin) expressed in rat FRT cells coexpressing YFP halide-sensing protein assessed as iodide-chloride exchange incubated for 2 sec by fluorescence quenching analysis.
Series [2] addresses T1, Chloride anion exchanger (Homo sapiens) (UniProt P40879).
T1 sequence (whole entry): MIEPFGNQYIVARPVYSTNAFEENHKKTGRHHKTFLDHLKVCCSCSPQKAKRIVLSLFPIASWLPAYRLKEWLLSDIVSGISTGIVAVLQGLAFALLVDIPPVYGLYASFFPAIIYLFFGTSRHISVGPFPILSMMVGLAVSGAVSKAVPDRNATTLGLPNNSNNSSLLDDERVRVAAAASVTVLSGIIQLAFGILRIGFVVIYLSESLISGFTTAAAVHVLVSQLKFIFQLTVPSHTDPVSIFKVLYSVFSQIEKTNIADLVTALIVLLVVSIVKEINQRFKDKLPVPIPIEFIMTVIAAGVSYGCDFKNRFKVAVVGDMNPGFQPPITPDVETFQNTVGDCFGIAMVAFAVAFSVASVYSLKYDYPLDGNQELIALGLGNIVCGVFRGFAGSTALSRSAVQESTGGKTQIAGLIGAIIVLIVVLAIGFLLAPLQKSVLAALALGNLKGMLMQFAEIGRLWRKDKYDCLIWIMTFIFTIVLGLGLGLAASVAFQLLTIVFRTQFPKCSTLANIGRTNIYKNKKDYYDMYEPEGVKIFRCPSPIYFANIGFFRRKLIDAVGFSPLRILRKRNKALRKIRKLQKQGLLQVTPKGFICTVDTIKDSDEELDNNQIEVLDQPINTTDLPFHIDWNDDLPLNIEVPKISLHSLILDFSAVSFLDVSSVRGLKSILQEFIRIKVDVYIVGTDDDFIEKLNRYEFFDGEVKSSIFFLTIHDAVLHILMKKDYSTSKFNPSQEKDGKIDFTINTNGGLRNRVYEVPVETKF
The series can be described thus: Inhibition of SLC26A3 (unknown origin) expressed in rat FRT cells coexpressing YFP halide-sensing protein assessed as iodide-chloride exchange at 25 uM incubated for 2 sec by fluorescence quenching analysis. In kind it is cell-based.

The next series has as its system Mus musculus. The series is described as follows: In vivo inhibition of PAT1 in intestinal closed-loop CD-1 mouse model harboring CFTR delF508/delF508 mutant assessed as reduction in loop weight/length ratio in ileum measured for 30 mins. In kind it is functional, organism-based. Put shortly:
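Mice (wild-type CD1 or homozygous F508del CF, 10-16 wk, both sexes) fasted 24 h with free access to 5% dextrose water. Under isoflurane at 36-38 °C, 2-3 ileal loops (2-3 cm) were tied off and injected with 100 µL PBS pH 7.4 containing 30 µM inhibitor, 10 µM tenapanor or 0.1% DMSO vehicle. Loops removed at 0 or 30 min in separate mice; length and weight measured for fluid absorption. One-way ANOVA with Newman-Keuls.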

In the next series the target is T2, Pendrin (Homo sapiens) (UniProt O43511).
T2 sequence (whole entry): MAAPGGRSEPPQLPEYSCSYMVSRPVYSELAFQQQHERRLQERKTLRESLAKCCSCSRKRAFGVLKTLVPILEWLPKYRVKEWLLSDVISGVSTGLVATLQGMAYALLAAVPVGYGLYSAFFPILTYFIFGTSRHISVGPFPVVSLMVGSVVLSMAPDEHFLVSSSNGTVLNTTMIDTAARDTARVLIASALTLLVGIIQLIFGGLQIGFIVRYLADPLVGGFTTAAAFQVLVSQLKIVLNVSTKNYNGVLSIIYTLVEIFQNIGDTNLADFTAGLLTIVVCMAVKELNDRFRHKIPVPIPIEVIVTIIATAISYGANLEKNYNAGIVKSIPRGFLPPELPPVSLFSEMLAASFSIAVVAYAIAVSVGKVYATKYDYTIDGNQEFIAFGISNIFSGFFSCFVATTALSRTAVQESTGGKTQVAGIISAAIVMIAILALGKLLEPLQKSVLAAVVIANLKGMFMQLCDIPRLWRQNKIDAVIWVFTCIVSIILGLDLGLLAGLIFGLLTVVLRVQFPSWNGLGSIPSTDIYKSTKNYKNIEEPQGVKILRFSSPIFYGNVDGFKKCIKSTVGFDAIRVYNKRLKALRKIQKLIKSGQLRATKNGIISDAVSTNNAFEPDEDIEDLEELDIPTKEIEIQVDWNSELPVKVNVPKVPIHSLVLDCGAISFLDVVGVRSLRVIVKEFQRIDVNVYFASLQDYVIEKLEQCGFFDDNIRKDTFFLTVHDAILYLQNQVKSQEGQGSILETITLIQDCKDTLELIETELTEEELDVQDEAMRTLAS
The series can be described thus: Inhibition of SLC26A4 (unknown origin) expressed in rat FRT cells coexpressing YFP halide-sensing protein assessed as iodide-chloride exchange at 25 uM incubated for 2 sec by fluorescence quenching analysis. In kind it is cell-based.

Series [3] in a line: Cytotoxicity against rat FRT cells assessed as reduction in cell viability at 10 uM incubated for 24 hrs by alamar blue staining based analysis. In kind it is toxicity. The gist of the method:
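FRT cells seeded 20,000/well and grown 24 h, then exposed to compound at 10 μM for 24 h. Vehicle control 0.1% DMSO, positive control 20% DMSO. Viability read by Alamar Blue.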
(Resazurin is reduced to fluorescent resorufin, in cell work by metabolically active cells.)

Sequence of Solute carrier family 26 member 6 (Mus musculus) (Q8CIW6 whole entry, looked up): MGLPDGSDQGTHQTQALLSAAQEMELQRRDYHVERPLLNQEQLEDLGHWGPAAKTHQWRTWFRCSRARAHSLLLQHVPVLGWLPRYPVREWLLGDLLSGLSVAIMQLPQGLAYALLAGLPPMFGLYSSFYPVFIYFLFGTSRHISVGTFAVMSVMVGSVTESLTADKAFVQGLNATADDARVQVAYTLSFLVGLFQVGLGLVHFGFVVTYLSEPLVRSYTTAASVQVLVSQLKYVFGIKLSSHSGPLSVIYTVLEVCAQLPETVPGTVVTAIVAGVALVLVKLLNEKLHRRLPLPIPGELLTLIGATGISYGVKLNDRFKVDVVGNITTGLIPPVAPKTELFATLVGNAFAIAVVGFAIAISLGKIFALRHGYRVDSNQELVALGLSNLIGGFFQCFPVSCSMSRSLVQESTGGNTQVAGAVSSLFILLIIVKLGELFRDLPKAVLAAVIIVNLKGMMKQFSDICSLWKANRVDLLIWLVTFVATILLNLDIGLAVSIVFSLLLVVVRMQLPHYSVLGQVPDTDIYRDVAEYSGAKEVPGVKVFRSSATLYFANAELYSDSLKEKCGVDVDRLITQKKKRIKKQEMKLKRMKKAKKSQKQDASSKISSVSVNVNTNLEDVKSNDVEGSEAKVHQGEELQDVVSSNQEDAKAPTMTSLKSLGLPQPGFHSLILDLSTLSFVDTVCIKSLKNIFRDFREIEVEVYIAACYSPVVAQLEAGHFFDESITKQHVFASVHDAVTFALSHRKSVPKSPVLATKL

Turning to `CCOC(=O)c1nc(N(C)Cc2ccccc2)c2c(C)noc2n1`, the IC50 in series [1] stood at 1000 nM. Further, the inhibition entry (in series [2]; on Pendrin (Homo sapiens)) was “inactive” throughout. Also, the inhibition entry in the series on Mus musculus was “Active”. In series [3], the Activity result is listed as “Non-Toxic”.

In general, IC50 refers to the point on the concentration scale where inhibition reaches its midpoint.
